Compound activity (PubChem)
This is a sample that favours compounds with a hit; in the whole collection about 3.7% have one here.
NPY-Y1 antag – blocks the human neuropeptide Y Y1 receptor; AID 1040; HEK293-CNG Y1 cells, membrane potential fluorescence; NPY at EC95, then isoproterenol; 200,000 tested, 1% active; inhibition, % at 3.6 µM;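 active = inhibition above the campaign mean inhibition of all tested compounds plus 3 SD, cut at about 20% in these data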;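 also: 0% = DMSO wells given NPY plus isoproterenol and 100% = isoproterenol alone without NPY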
Target sequence (P25929 whole entry, looked up): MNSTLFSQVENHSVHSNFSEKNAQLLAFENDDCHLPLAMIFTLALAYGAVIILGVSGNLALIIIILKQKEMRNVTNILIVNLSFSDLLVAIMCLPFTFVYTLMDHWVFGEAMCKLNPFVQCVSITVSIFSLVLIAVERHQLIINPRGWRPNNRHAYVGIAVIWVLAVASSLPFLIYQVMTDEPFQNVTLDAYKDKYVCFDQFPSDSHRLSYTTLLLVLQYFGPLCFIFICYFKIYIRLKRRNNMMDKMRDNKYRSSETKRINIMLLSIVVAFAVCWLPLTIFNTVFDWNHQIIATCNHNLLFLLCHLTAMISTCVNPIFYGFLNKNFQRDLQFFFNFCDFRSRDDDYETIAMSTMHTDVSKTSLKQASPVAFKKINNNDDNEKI
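Assay system: HEK293 cells with Y1 receptor plus CNG channel | Probe or stimulus: NPY (25 nM), isoproterenol (1 µM), Ro 20-1724 (25 µM) | Timing: Compound incubation 1 h at room temperature, readout 45 min post-stimulation | Measured by: Membrane-potential fluorescent dye readout | Benchmarks: High control isoproterenol alone, low control NPY with isoproterenol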
Furin inh – human furin inhibition | inhibition, % at 20 µM or 30 µM | 220,000 tested, 0.061% active | purified furin, fluorogenic substrate cleavage | P09958; in the data active = inhibition above about 25%
NPY-Y1 PAM-ag – potentiates or activates human NPY-Y1 receptor; NPY-Y1 expressing cells, potentiator/agonist activation; activation, % at 3.6 µM; 220,000 tested, 0.37% active; in the data active = activation above about 33%, passing the limit was not always enough;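 also: cells stimulated with NPY at EC10 then isoproterenol at EC100; 0% = low agonist plus stimulus and 100% = saturating agonist plus stimulus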
Cl transport mod – modulates chloride dependent transport by human KCC2. Q9H2X9. KCC2 cells, thallium flux FluoZin-2 fluorescence. B-score of Tl+ flux slope (higher = more flux/activation; lower = inhibition) at 10 µM. 190,000 tested, 2.2% active. AID 1456;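 active = thallium flux slope and its plate-corrected score both differing from the plate sample mean at a set confidence after two filtering rounds, in either direction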;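 also: slope of fluorescence scaled to starting intensity during 10 to 20 s after thallium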
NPY2 pot ag – potentiates or activates human NPY-Y2 receptor. P49146. cells expressing NPY-Y2, potentiator/agonist read-out. activation, % at 3.6 µM. 220,000 tested, 0.45% active. AID 1359; in the data active = activation above about 27%;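 also: cells stimulated with NPY near EC25 plus isoproterenol at EC100; 0% = vehicle plus submaximal agonist and 100% = vehicle plus saturating agonist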
Target sequence (P49146 whole entry, looked up): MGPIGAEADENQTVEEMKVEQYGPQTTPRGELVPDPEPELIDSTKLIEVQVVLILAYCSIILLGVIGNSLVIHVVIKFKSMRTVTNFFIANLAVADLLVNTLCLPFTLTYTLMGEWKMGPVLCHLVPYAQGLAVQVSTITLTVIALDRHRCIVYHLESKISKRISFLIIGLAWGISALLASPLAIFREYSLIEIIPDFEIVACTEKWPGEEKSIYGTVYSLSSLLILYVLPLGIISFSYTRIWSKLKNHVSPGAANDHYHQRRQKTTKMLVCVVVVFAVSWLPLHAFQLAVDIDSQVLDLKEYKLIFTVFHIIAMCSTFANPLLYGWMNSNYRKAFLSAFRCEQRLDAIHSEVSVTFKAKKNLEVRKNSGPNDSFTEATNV
NPY-Y2 antag – NPY-Y2 (human) receptor antagonism. P49146. NPY-Y2 expressing cells, antagonist mode. inhibition, % at 2.7 µM. 140,000 tested, 0.99% active; in the data active = inhibition above about 17%;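 also: 0% = vehicle with agonist challenge and 100% = reference antagonist with challenge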
KCC2 secondary – KCC2 (human) modulation, secondary assay. normalised thallium flux (F/F0 slope) at 10 µM. AID 1713. HEK293-KCC2, thallium flux, FluoZin2 fluorescence; hits give high values. 3,700 tested, 15% active. shares compounds with Cl transport mod;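 active = thallium flux slope above the same plate's solvent-only control mean plus 3 SD; inconclusive = the two replicate wells disagree; inactive = no significant difference from solvent-only control wells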
KCC2 bumet counter – thallium flux persisting under bumetanide in KCC2 cells, counter-screen secondary assay. AID 1714. HEK293-KCC2 + bumetanide/ouabain, thallium flux FluoZin2; hits give high values. shares compounds with Cl transport mod. normalized thallium flux at 10 µM. 3,700 tested, 49% active;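 active = thallium entry rate above the same plate's blocked-transporter control wells by more than 3 SD; inconclusive = the two repeat wells disagree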;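 also: raw slope of fluorescence over initial fluorescence between 10 and 20 s after thallium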
KCC2 secondary2 – confirmation of human KCC2 transport modulators. normalized thallium flux at 10 µM. shares compounds with Cl transport mod. HEK293-KCC2, thallium flux FluoZin2 fluorescence; actives lie on both sides; F/F0 rise rate, 10–20 s post-thallium. 3,700 tested, 23% active. AID 1715;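 active = thallium flux slope more than 3 SD above or below the plate's solvent-only control mean, mostly below; inconclusive = the two repeat wells disagreed; inactive = no significant shift from solvent-only controls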;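 also: raw slope with 0.1% DMSO as baseline and bumetanide as block control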
HEK counter1 – counter-screen for KCC2 modulators: effect in parental HEK293 cells | shares compounds with Cl transport mod | thallium flux FluoZin2, ouabain; baseline-ratio fluorescence slope, 10–20 s after thallium | thallium flux rate (normalised fluorescence) at 10 µM | 3,700 tested, 46% active | AID 1716;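 active = thallium flux rate significantly above the same plate's solvent-only control wells, beyond their mean plus 3 SD; inconclusive = the two replicate wells gave conflicting results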
KCC2 ouabain – KCC2 (human) modulation, ouabain retest. 3,700 tested, 48% active. shares compounds with Cl transport mod. AID 1717. raw Tl+ flux slope (below DMSO = inhibition, above = activation) at 10 µM. HEK293-KCC2, thallium flux FluoZin2 fluorescence; bidirectional: low = inhibitor, high = activator;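 active = thallium flux slope beyond 3 SD from same-plate DMSO control mean in most replicates, usually higher, sometimes lower; inconclusive = repeat tests gave conflicting results; inactive = no significant difference from controls in most replicates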;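 also: slope of initial-normalized fluorescence between seconds 10 and 20 after thallium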
HEK293 Tl flux2 – acts in parental HEK cells, second KCC2 counter-screen | shares compounds with Cl transport mod | HEK293 parental, thallium flux FluoZin-2 fluorescence slope | thallium flux slope at 10 µM | 3,700 tested, 33% active | AID 1718;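 active = thallium flux slope above the same plate's solvent-control mean plus 3 SD in both duplicate wells; inconclusive = duplicate wells that disagreed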;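 also: run without ouabain in cells lacking the KCC2 cotransporter; slope of fluorescence scaled to its starting value between 10 and 20 s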
* = called active by the depositor; ? = inconclusive; · = no result given.

SMILES	NPY-Y1 antag	Furin inh	NPY-Y1 PAM-ag	Cl transport mod	NPY2 pot ag	NPY-Y2 antag	KCC2 secondary	KCC2 bumet counter	KCC2 secondary2	HEK counter1	KCC2 ouabain	HEK293 Tl flux2
CC(=O)Nc1ccc(/C(C)=N/NC(=O)c2ccccc2Cl)cc1	0.3	-10.3	-23.2	0.0221	-2.7	1.1	·	·	·	·	·	·
Cc1cccc(NC(=O)CSc2nc3ccccc3c3nc(CCc4c(C)n[nH]c4C)nn23)c1	-1.6	-20.1	-13.8	0.0501	4.4	1.1	·	·	·	·	·	·
CC(NC(=O)C(c1ccccc1)c1ccccc1)C(=O)N1CCCCC1 (stereo unspecified)	-1.3	9.8	5.0	-0.153	-12.7	·	·	·	·	·	·	·
CN1C(C(=O)NCc2cccc(Br)c2)CC2Cn3c(nc4cc5ccccc5cc43)C21 (stereo unspecified)	·	-30.1	·	-1.25	·	·	·	·	·	·	·	·
CC1CCc2sc(-c3n[nH]c(=S)o3)cc2C1 (stereo unspecified)	11.6	-50.4	-26.6	38.6*	-18.1	·	0.0211*	0.104*	0.0323	0.0304*	0.0529*	0.0151*
COc1ccc(-c2nc(NC(=O)c3[nH]c(C)c(C(C)=O)c3C)sc2C)cc1	-3.5	-11.8	-11.5	-0.0251	3.1	·	·	·	·	·	·	·
CCCCN(CC)S(=O)(=O)c1ccc(C(=O)Nc2nnc(-c3cccs3)o2)cc1	6.7	-12.1	-2.3	22.5*	-0.5	5.0	0.016*	0.0749*	0.0294	0.0361*	0.0504*	0.011*
CC(C)c1nnc(NC(=O)c2cccnc2)s1	3.6	-21.4	9.9	7.83*	15.8	1.8	0.016	0.00509	0.0265	0.00731	0.0162	0.0108
C/C(CC(=O)NC1CCCC1)=N\NC(=O)c1ccc([N+](=O)[O-])c(Cl)c1	-0.4	-27.4	10.6	0.075	0.7	10.9	·	·	·	·	·	·
CC1=NN(c2nc(-c3ccc(C)cc3)cs2)C(=O)C1N=Nc1ccccc1O (stereo unspecified)	7.3	-34.9	17.4	-0.639	9.4	·	·	·	·	·	·	·
CC(C)OC(=O)CC1C(=O)NCCN1C(=S)NC(=O)c1cccs1 (stereo unspecified)	2.2	-4.2	-4.5	0.0087	-4.2	·	·	·	·	·	·	·
CC1CCCC(NC(=O)CCC(=O)c2ccc(F)cc2)C1C (stereo unspecified)	·	-18.6	-22.9	-3.98*	-24.9	·	0.00641	0.00526	0.0304	0.00701	0.0181	0.00962
O=[N+]([O-])c1cccc(S(=O)(=O)c2ccc(NCCO)c([N+](=O)[O-])c2)c1	-6.6	-32.2	12.8	-0.683	-1.9	·	·	·	·	·	·	·
Cc1cc(C)n(C(=O)/C(C#N)=N\Nc2ccccc2[N+](=O)[O-])n1	-4.9	-8.1	-1.5	0.621	-5.5	·	·	·	·	·	·	·
O=C(NC(=S)Nc1cccc([N+](=O)[O-])c1)c1ccccc1	·	-11.9	10.7	12.1*	18.4	·	0.00931	0.0299*	0.0327	?	0.0242	?
CCc1cccc(CC)c1NC(=S)N(CCN(C)C)C(C)c1cccnc1 (stereo unspecified)	2.3	-14.6	2.4	-1.09	-5.1	·	·	·	·	·	·	·
Cc1cccc(OCC(=O)N/N=C/CC(C)c2ccccc2)c1C (stereo unspecified)	-0.2	-13.3	5.4	-4.47*	-9.7	8.2	0.0089	0.00535	0.0309	0.00737	?	0.0112
CN(C)C(=O)COC(=O)c1ccccc1NC(=O)c1ccco1	2.4	-24.5	-0.5	0.714	4.4	·	·	·	·	·	·	·
C=CCn1c(-c2cc(-c3ccc(C)cc3)nc3ccccc23)n[nH]c1=S	9.8	-9.6	-5.7	36.5*	-1.5	·	0.0147*	0.107*	0.0324	0.0309*	0.0519*	0.0122*
COc1cccc(-c2nnc(NC(=O)c3ccc4ncsc4c3)o2)c1	7.6	-6.8	-21.6	8.84*	-4.3	4.1	0.0131*	0.0383*	0.0324	0.0166*	0.0332*	?
O=C(CCCC(=O)OCC(F)(F)C(F)F)Nc1ccccc1F	6.8	-19.3	-6.5	-0.342	2.5	·	·	·	·	·	·	·
CC(C)(C)C(=O)NC1CCN(S(=O)(=O)c2ccc(C(F)(F)F)cc2)CC1	4.4	-15.7	2.2	-0.0311	-0.7	3.6	·	·	·	·	·	·
Oc1c(I)cc(I)c2cccnc12	-2.0	-15.4	-0.8	77.9*	12.6	5.5	0.0107	0.0779*	0.037	0.0439*	0.0842*	0.0132*
Cn1c(NCCCO)nc2c1c(=O)n(Cc1ccccc1F)c(=O)n2C	5.0	-14.1	-10.7	0.231	-10.9	-0.4	0.0102	?	0.0274	0.0071	0.0197	0.00968
O=C(NNC1=Nc2ccccc2SC1)c1ccc(Cl)cc1	·	-21.9	5.0	5.55*	-28.1	·	0.0176	0.0112*	0.0311	0.00967*	0.0183	?
SMILES	NPY-Y1 antag	Furin inh	NPY-Y1 PAM-ag	Cl transport mod	NPY2 pot ag	NPY-Y2 antag	KCC2 secondary	KCC2 bumet counter	KCC2 secondary2	HEK counter1	KCC2 ouabain	HEK293 Tl flux2
Cc1cc[n+](-c2ccccc2)c2ccccc12	0.3	0.6	-14.9	0.0399	-0.7	·	·	·	·	·	·	·
CCOC(=O)c1nn(-c2ccccc2)c(C#N)c1N	-6.6	-111.3	-13.6	0.14	-5.8	·	·	·	·	·	·	·
COC(=O)c1ccc(OCC2c3cc(OC)c(OC)cc3CCN2C(C)=O)cc1 (stereo unspecified)	1.8	-15.2	-10.8	-0.199	0.6	·	·	·	·	·	·	·
OC(CNCc1ccc(Cl)cc1)C(F)(F)F (stereo unspecified)	1.6	-27.5	9.3	0.454	18.2	·	·	·	·	·	·	·
N#C/C(=C\c1ccc(-c2ccccc2[N+](=O)[O-])o1)C(=O)Nc1nc(-c2cccs2)cs1	-1.6	3.0	-13.8	7.74*	0.3	5.7	0.0183	0.0268*	0.0316	0.0174*	0.0219*	0.0157*
CN1C(C(=O)NCc2cccc(Br)c2)CC2Cn3c(nc4cc(Cl)c(Cl)cc43)C21 (stereo unspecified)	·	-24.1	·	-3.4*	·	·	0.0085	0.00613	0.033	0.00737	0.0181	0.00998
CC(=O)Oc1ccc(C(=O)Nc2nnc(C)s2)cc1	3.1	-4.8	-2.0	2.43*	7.6	1.0	0.00858	0.00662	0.0305	0.00664	0.0186	?
COc1ccc2c(C)cc(SCC(=O)Nc3cccnc3Cl)nc2c1	2.8	-19.2	-20.5	-0.442	-6.0	·	·	·	·	·	·	·
O=C(O)Cc1sc(N/N=C\c2ccncc2)nc1-c1ccccc1	·	13.3	-3.3	0.319	4.4	·	·	·	·	·	·	·
Cc1cc(C)n(C(=O)/C(C#N)=N/Nc2cc(Cl)cc(Cl)c2)n1	-2.9	-3.3	32.2	-7.72*	25.5	·	?	?	0.0334	0.00365	0.0137*	0.0114
